Tested on: BSF T. brucei brucei strain Lister 427
Experiment: Alamar blue viability test, cytotoxicity against cultured parasites
Assay type: cell-based, Trypanosoma brucei brucei
Details: ED50 determined in the presence of sub-ED50 MTX (0.5-2.5 μM)
In short: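 Bloodstream-form T. brucei brucei Lister 427, grown at 37 °C and 5% CO2 in HMI-9 with 10% fetal calf serum, high folate left unreduced, and neomycin pressure to keep T7 polymerase and tetracycline repressor. […] Values are mean ± std dev (n = 4). Synergy was judged by comparing the area under the slope with half the product of the two ED50 values.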

Row | SMILES | Interaction in combination with MTX (synergy)
1 | N#Cc1c(-c2ccc3c(c2)OCO3)[nH]c2nc(N)[nH]c(=O)c12 [compound 13] | acts synergistically
2 | CCc1nc(N)nc(N)c1-c1ccc(Cl)cc1 [PYR, pyrimethamine] | does not act synergistically

Source: paper PMC2804273 (Journal of Medicinal Chemistry, 2009)
